ChEMBL document CHEMBL5376017, “Glucosamine substituted sulfonylureas: IRS-PI3K-PKC-AKT-GLUT4 insulin signalling pathway intriguing agent” (RSC Med Chem, 2024)
The source made the active and inactive calls. The rule behind the calls is not given here.

Test system: not listed separately
Assay: Cytotoxicity against rat L6 cells assessed as cell viability at 50 to 250 uM incubated for 24 hrs by MTT assay relative to control
Format: toxicity, cell-based
Conditions: dose 50-250 µM, read-out: Activity
Outline: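 Rat L6 myoblasts, 2 × 10^4 cells per mL, allowed to attach, then exposed for 24 h to five concentrations (50–250 μM) from DMSO stocks; 0.1% DMSO as negative control. MTT at 0.5 mg mL−1 added for 4 h, formazan dissolved in DMSO, absorbance read at 570 nm. Viability calculated against control. Triplicate wells, three independent experiments.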

**Q.** For `CC(=O)OC[C@H]1OC(OC(C)=O)[C@H](NC(=O)NS(=O)(=O)c2ccc(Cl)cc2)[C@@H](OC(C)=O)[C@@H]1OC(C)=O` (stereo not given in full), which viability at 24 h, up to 250 µM is on record?
**A.** 50%

**Q.** Which viability at 24 h, up to 250 µM does the source give for `O=C(N[C@H]1C(O)O[C@H](CO)[C@@H](O)[C@@H]1O)NS(=O)(=O)c1ccc(Cl)cc1` (stereo not given in full) here?
**A.** 50%

Test system: L6
Assay: Upregulation of IRS-1 expression in insulin resistant myotube differentiated rat L6 cells at 1 to 2 uM incubated for 24 hrs by qRT-PCR analysis
Format: functional, cell-based
Conditions: dose 1-2 µM
Outline: (§1)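 L6 myoblasts differentiated to myotubes in DMEM with 2% horse serum for 7 days, 2 × 10^4 cells per well. Insulin resistance induced in three steps: 25 mM glucose plus insulin for 24 h, then 5 mM glucose without insulin for 5 h, then insulin for 30 min. Compounds in DMEM with 2% inactivated FBS for 24 h. qPCR normalized to geometric mean of β-actin and γ-actin. Mean ± SEM, one-way ANOVA with Duncan test.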

**Q.** For `CC(=O)OC[C@H]1OC(OC(C)=O)[C@H](NC(=O)NS(=O)(=O)c2ccc(Cl)cc2)[C@@H](OC(C)=O)[C@@H]1OC(C)=O` (stereo not given in full), which Activity is on record?
**A.** Active

**Q.** For `O=C(N[C@H]1C(O)O[C@H](CO)[C@@H](O)[C@@H]1O)NS(=O)(=O)c1ccc(Cl)cc1` (stereo not given in full), which Activity is on record?
**A.** Active

Test system: Soleus muscle
Assay: Upregulation of IRS-1 expression in insulin resistant Sprague-Dawley rat soleus muscle at 1 to 2 uM incubated for 24 hrs by qRT-PCR analysis
Format: functional, tissue-based
Conditions: dose 1-2 µM
Outline: (§2)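 Isolated rat soleus muscle in gassed (95% O2–5% CO2) Krebs–Henseleit buffer. Insulin resistance induced in four steps: KHB with 0.1% BSA and 1 mM pyruvate for 24 h at 37 °C, then high glucose/insulin for 24 h, then 25 mM glucose for 5 h, then insulin for 30 min. Tissue then exposed in KHB for 24 h. qPCR normalized to β-/γ-actin geometric mean. Mean ± SEM, ANOVA/Duncan.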

**Q.** With `CC(=O)OC[C@H]1OC(OC(C)=O)[C@H](NC(=O)NS(=O)(=O)c2ccc(Cl)cc2)[C@@H](OC(C)=O)[C@@H]1OC(C)=O` (stereo not given in full) as the compound, how does the Activity read?
**A.** Active

**Q.** Which Activity does the source give for `O=C(N[C@H]1C(O)O[C@H](CO)[C@@H](O)[C@@H]1O)NS(=O)(=O)c1ccc(Cl)cc1` (stereo not given in full) here?
**A.** Active

Test system: L6
Assay: Upregulation of PI3K expression in insulin resistant myotube differentiated rat L6 cells at 1 to 2 uM incubated for 24 hrs by qRT-PCR analysis
Format: functional, cell-based
Conditions: dose 1-2 µM
Outline: as §1

**Q.** With `CC(=O)OC[C@H]1OC(OC(C)=O)[C@H](NC(=O)NS(=O)(=O)c2ccc(Cl)cc2)[C@@H](OC(C)=O)[C@@H]1OC(C)=O` (stereo not given in full) as the compound, how does the Activity read?
**A.** Active

**Q.** For `O=C(N[C@H]1C(O)O[C@H](CO)[C@@H](O)[C@@H]1O)NS(=O)(=O)c1ccc(Cl)cc1` (stereo not given in full), which Activity is on record?
**A.** Active

Test system: Soleus muscle
Assay: Upregulation of PI3K expression in insulin resistant Sprague-Dawley rat soleus muscle at 1 to 2 uM incubated for 24 hrs by qRT-PCR analysis
Format: functional, tissue-based
Conditions: dose 1-2 µM
Outline: as §2

**Q.** With `CC(=O)OC[C@H]1OC(OC(C)=O)[C@H](NC(=O)NS(=O)(=O)c2ccc(Cl)cc2)[C@@H](OC(C)=O)[C@@H]1OC(C)=O` (stereo not given in full) as the compound, how does the Activity read?
**A.** Active

**Q.** For `O=C(N[C@H]1C(O)O[C@H](CO)[C@@H](O)[C@@H]1O)NS(=O)(=O)c1ccc(Cl)cc1` (stereo not given in full), which Activity is on record?
**A.** Active

Test system: L6
Assay: Downregulation of PKC-alpha expression in insulin resistant myotube differentiated rat L6 cells at 1 to 2 uM incubated for 24 hrs by qRT-PCR analysis
Format: functional, cell-based
Conditions: dose 1-2 µM
Outline: as §1

**Q.** With `CC(=O)OC[C@H]1OC(OC(C)=O)[C@H](NC(=O)NS(=O)(=O)c2ccc(Cl)cc2)[C@@H](OC(C)=O)[C@@H]1OC(C)=O` (stereo not given in full) as the compound, how does the Activity read?
**A.** Active

**Q.** Which Activity does the source give for `O=C(N[C@H]1C(O)O[C@H](CO)[C@@H](O)[C@@H]1O)NS(=O)(=O)c1ccc(Cl)cc1` (stereo not given in full) here?
**A.** Active

Test system: Soleus muscle
Assay: Downregulation of PKC-alpha expression in insulin resistant Sprague-Dawley rat soleus muscle at 1 to 2 uM incubated for 24 hrs by qRT-PCR analysis
Format: functional, tissue-based
Conditions: dose 1-2 µM
Outline: as §2

**Q.** Which Activity does the source give for `CC(=O)OC[C@H]1OC(OC(C)=O)[C@H](NC(=O)NS(=O)(=O)c2ccc(Cl)cc2)[C@@H](OC(C)=O)[C@@H]1OC(C)=O` (stereo not given in full) here?
**A.** Active

**Q.** Which Activity does the source give for `O=C(N[C@H]1C(O)O[C@H](CO)[C@@H](O)[C@@H]1O)NS(=O)(=O)c1ccc(Cl)cc1` (stereo not given in full) here?
**A.** Active

Test system: L6
Assay: Upregulation of PKB/AKT2 expression in insulin resistant myotube differentiated rat L6 cells at 2 uM incubated for 24 hrs by qRT-PCR analysis
Format: functional, cell-based
Conditions: not given
Outline: as §1

**Q.** With `CC(=O)OC[C@H]1OC(OC(C)=O)[C@H](NC(=O)NS(=O)(=O)c2ccc(Cl)cc2)[C@@H](OC(C)=O)[C@@H]1OC(C)=O` (stereo not given in full) as the compound, how does the Activity read?
**A.** Active

**Q.** Which Activity does the source give for `O=C(N[C@H]1C(O)O[C@H](CO)[C@@H](O)[C@@H]1O)NS(=O)(=O)c1ccc(Cl)cc1` (stereo not given in full) here?
**A.** Active

Test system: Soleus muscle
Assay: Upregulation of PKB/AKT2 insulin resistant Sprague-Dawley rat soleus muscle at 2 uM incubated for 24 hrs by qRT-PCR analysis
Format: functional, tissue-based
Conditions: not given
Outline: as §2

**Q.** With `CC(=O)OC[C@H]1OC(OC(C)=O)[C@H](NC(=O)NS(=O)(=O)c2ccc(Cl)cc2)[C@@H](OC(C)=O)[C@@H]1OC(C)=O` (stereo not given in full) as the compound, how does the Activity read?
**A.** Active

**Q.** With `O=C(N[C@H]1C(O)O[C@H](CO)[C@@H](O)[C@@H]1O)NS(=O)(=O)c1ccc(Cl)cc1` (stereo not given in full) as the compound, how does the Activity read?
**A.** Active

Test system: L6
Assay: Upregulation of GLUT4 expression in insulin resistant myotube differentiated rat L6 cells at 1 to 2 uM incubated for 24 hrs by qRT-PCR analysis
Format: functional, cell-based
Conditions: dose 1-2 µM
Outline: as §1

**Q.** For `CC(=O)OC[C@H]1OC(OC(C)=O)[C@H](NC(=O)NS(=O)(=O)c2ccc(Cl)cc2)[C@@H](OC(C)=O)[C@@H]1OC(C)=O` (stereo not given in full), which Activity is on record?
**A.** Active

**Q.** Which Activity does the source give for `O=C(N[C@H]1C(O)O[C@H](CO)[C@@H](O)[C@@H]1O)NS(=O)(=O)c1ccc(Cl)cc1` (stereo not given in full) here?
**A.** Active

Test system: Soleus muscle
Assay: Upregulation of GLUT4 expression in insulin resistant Sprague-Dawley rat soleus muscle at 1 to 2 uM incubated for 24 hrs by qRT-PCR analysis
Format: functional, tissue-based
Conditions: dose 1-2 µM
Outline: as §2

**Q.** For `CC(=O)OC[C@H]1OC(OC(C)=O)[C@H](NC(=O)NS(=O)(=O)c2ccc(Cl)cc2)[C@@H](OC(C)=O)[C@@H]1OC(C)=O` (stereo not given in full), which Activity is on record?
**A.** Active

**Q.** Which Activity does the source give for `O=C(N[C@H]1C(O)O[C@H](CO)[C@@H](O)[C@@H]1O)NS(=O)(=O)c1ccc(Cl)cc1` (stereo not given in full) here?
**A.** Active

Test system: L6
Assay: Upregulation of IRS-1 expression in insulin resistant myotube differentiated rat L6 cells incubated for 24 hrs by qRT-PCR analysis
Format: functional, cell-based
Conditions: not given
Outline: as §1

**Q.** For `CN(C)C(=N)NC(=N)N`, which Activity is on record?
**A.** Active

**Q.** With `CCC1=C(C)CN(C(=O)NCCc2ccc(S(=O)(=O)NC(=O)N[C@H]3CC[C@H](C)CC3)cc2)C1=O` as the compound, how does the Activity read?
**A.** Active

Test system: Soleus muscle
Assay: Upregulation of PI3K expression in insulin resistant Sprague-Dawley rat soleus muscle incubated for 24 hrs by qRT-PCR analysis
Format: functional, tissue-based
Conditions: not given
Outline: as §2

**Q.** Which Activity does the source give for `CN(C)C(=N)NC(=N)N` here?
**A.** Active

**Q.** Which Activity does the source give for `CCC1=C(C)CN(C(=O)NCCc2ccc(S(=O)(=O)NC(=O)N[C@H]3CC[C@H](C)CC3)cc2)C1=O` here?
**A.** Active

Test system: L6
Assay: Downregulation of PKC-alpha expression in insulin resistant myotube differentiated rat L6 cells incubated for 24 hrs by qRT-PCR analysis
Format: functional, cell-based
Conditions: not given
Outline: as §1

**Q.** With `CN(C)C(=N)NC(=N)N` as the compound, how does the Activity read?
**A.** Active

**Q.** With `CCC1=C(C)CN(C(=O)NCCc2ccc(S(=O)(=O)NC(=O)N[C@H]3CC[C@H](C)CC3)cc2)C1=O` as the compound, how does the Activity read?
**A.** Active

Test system: Soleus muscle
Assay: Downregulation of PKC-alpha expression in insulin resistant Sprague-Dawley rat soleus muscle incubated for 24 hrs by qRT-PCR analysis
Format: functional, tissue-based
Conditions: not given
Outline: as §2

**Q.** With `CN(C)C(=N)NC(=N)N` as the compound, how does the Activity read?
**A.** Active

**Q.** With `CCC1=C(C)CN(C(=O)NCCc2ccc(S(=O)(=O)NC(=O)N[C@H]3CC[C@H](C)CC3)cc2)C1=O` as the compound, how does the Activity read?
**A.** Active

Test system: L6
Assay: Upregulation of PKB/AKT2 expression in insulin resistant myotube differentiated rat L6 cells incubated for 24 hrs by qRT-PCR analysis
Format: functional, cell-based
Conditions: not given
Outline: as §1

**Q.** With `CN(C)C(=N)NC(=N)N` as the compound, how does the Activity read?
**A.** Active

**Q.** Which Activity does the source give for `CCC1=C(C)CN(C(=O)NCCc2ccc(S(=O)(=O)NC(=O)N[C@H]3CC[C@H](C)CC3)cc2)C1=O` here?
**A.** Active

Test system: L6
Assay: Upregulation of GLUT4 expression in insulin resistant myotube differentiated rat L6 cells incubated for 24 hrs by qRT-PCR analysis
Format: functional, cell-based
Conditions: not given
Outline: as §1

**Q.** Which Activity does the source give for `CN(C)C(=N)NC(=N)N` here?
**A.** Active

Test system: Soleus muscle
Assay: Upregulation of GLUT4 expression in insulin resistant Sprague-Dawley rat soleus muscle incubated for 24 hrs by qRT-PCR analysis
Format: functional, tissue-based
Conditions: not given
Outline: as §2

**Q.** For `CN(C)C(=N)NC(=N)N`, which Activity is on record?
**A.** Active

**Q.** With `CCC1=C(C)CN(C(=O)NCCc2ccc(S(=O)(=O)NC(=O)N[C@H]3CC[C@H](C)CC3)cc2)C1=O` as the compound, how does the Activity read?
**A.** Active
